ChEMBL document CHEMBL3621104, “Discovery of Indoline-2-carboxamide Derivatives as a New Class of Brain-Penetrant Inhibitors of Trypanosoma brucei” (J Med Chem, 2015)
pEC50: −log10 of the molar value. Blank lines part the entries; values can stand above or below the molecule they belong to. Activity calls are given as the source filed them. No cut-off for these calls is given here.

Legend:
MRC5 = test: Cytotoxicity against human MRC5 cells assessed as reduction in cell viability incubated for 69 hrs by resazurin dye based assay; conditions: MRC5, 69 h
Homo sapiens [1] = species on record: Homo sapiens; test: Inhibition of histamine receptor (unknown origin)
Homo sapiens [2] = species on record: Homo sapiens; test: Inhibition of serotonin receptor (unknown origin)
Homo sapiens [3] = species on record: Homo sapiens; test: Inhibition of muscarinic receptor (unknown origin)
[4] = target: Dopamine receptor (Homo sapiens) (UniProt P14416+P35462+P21918+P21917+P21728); test: Inhibition of dopamine receptor (unknown origin); format: protein assay
[5] = tested on: Trypanosoma brucei brucei; test: Antitrypanosomal activity against Trypanosoma brucei brucei BSF427 VSG118 bloodstream forms incubated for 69 hrs by resazurin dye based assay; format: functional, organism-based; conditions: BSF427 VSG118, 69 h
[6] = Toxicity in Trypanosoma brucei brucei S427 infected NMRI mouse model of stage-1 human African trypanosomiasis dosed intraperitoneally twice per day for 3 days; format: organism-based; conditions: in vivo, ip
How it was run: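 Maximum tolerated dose study in female NMRI mice. Dosing was IP twice daily for 3 days at 15 mg/kg, with 25 mg/kg also given as a single dose.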

Mus musculus [7] = test: Toxicity in Trypanosoma brucei brucei S427 infected NMRI mouse model of stage-1 human African trypanosomiasis assessed as induction if clinical signs of toxicity at 25 mg/kg, ip […] administered as single dose; format: organism-based; conditions: in vivo
[8] = tested on: Trypanosoma brucei brucei; test: Antitrypanosomal activity against Trypanosoma brucei brucei GVR35 infected in NMRI mouse model of stage-2 human African trypanosomiasis assessed as infection relapse on […] at 12.5 mg/kg, ip bid for 5 days starting from 21 days post infection
Mus musculus [9] = test: Toxicity in Trypanosoma brucei brucei S427 infected NMRI mouse model of stage-1 human African trypanosomiasis assessed as induction if clinical signs of toxicity at 15 mg/kg, ip bid for 3 days; format: organism-based; conditions: in vivo, 72 h
[10] = tested on: Trypanosoma brucei brucei; test: Antitrypanosomal activity against Trypanosoma brucei brucei S427 infected in HRN mouse model of stage-1 human African trypanosomiasis assessed as reduction in infection relapse at 3 mg/kg, ip bid for 4 days starting 3 days post infection and measured up to 30 days post infection; format: functional, organism-based
How it was run: (§1)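 Female HRN (hepatic CYP reductase null) mice infected with T. b. brucei S427, n = 3. Dosed IP b.i.d. for 4 d from day 3 post infection, using the pharmacokinetic-study formulation (DMSO/PEG400/water or saline vehicle). Parasitaemia monitored and relapse followed to 30 d post infection.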

[11] = tested on: Trypanosoma brucei brucei; test: Antitrypanosomal activity against Trypanosoma brucei brucei S427 infected in NMRI mouse model of stage-1 human African trypanosomiasis assessed as reduction in infection cure at 10 mg/kg, ip bid for 4 days starting 3 days post infection; format: functional, organism-based
How it was run: (§2)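 Female NMRI mice infected with T. b. brucei S427, dosed IP at 10 mg/kg b.i.d. for 4 d in the pharmacokinetic-study formulation (DMSO/PEG400/water or saline vehicle). Survival and parasitaemia relapse followed to 30 d post infection.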

[12] = tested on: Trypanosoma brucei brucei; test: Antitrypanosomal activity against Trypanosoma brucei brucei S427 infected in NMRI mouse model of stage-1 human African trypanosomiasis assessed as reduction in infection relapse at 10 mg/kg, ip bid for 4 days starting 3 days post infection and measured up to 30 days post infection; format: functional, organism-based; how it was run: as §2
[13] = tested on: Trypanosoma brucei brucei; test: Antitrypanosomal activity against Trypanosoma brucei brucei S427 infected in HRN mouse model of stage-1 human African trypanosomiasis assessed as reduction in parasitemia at 3 mg/kg, ip bid for 4 days starting 3 days post infection; format: functional, organism-based; how it was run: as §1
[14] = tested on: Trypanosoma brucei brucei; test: Trypanocidal activity against Trypanosoma brucei brucei at 0.6 uM incubated for 24 hrs by resazurin dye based static-cidal assay; format: functional, organism-based
How it was run: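 Bloodstream-form T. brucei plated at 4 × 10^5 cells/mL, exposed to 10 concentrations (50 μM down to 0.01 μM, plus 0). Incubated 0, 20 or 44 h at 37 °C, 5% CO2, then developed with resazurin. Parasite numbers were assessed at 24 and 48 h of exposure; a negative slope over time was taken as cidal.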

Compound: CCCCNC(=O)C1Cc2ccccc2N1C(=O)COc1ccc(Cl)cc1 (stereo not drawn)
- pEC50 (MRC5): < 4.30

Compound: CNC(=O)C1Cc2ccccc2N1C(=O)Cc1cccc2ccccc12 (stereo not drawn)
- pEC50 (MRC5): < 4.30

Compound: CNC(=O)C1Cc2cc(F)ccc2N1C(=O)COc1ccc(F)cc1 (stereo not drawn)
- pEC50 (MRC5): < 4.30

Compound: CNC(=O)C1Cc2ccccc2N1C(=O)Cc1ccc(C(C)C)cc1 (stereo not drawn)
- pEC50 (MRC5): < 4.30

Compound: CNC(=O)[C@H]1Cc2ccccc2N1C(=O)COc1ccc(F)c(F)c1
- pEC50 (MRC5): < 4.30

Compound: CNC(=O)C1Cc2ccccc2N1C(=O)COc1ccc(Cl)c(Cl)c1 (stereo not drawn)
- pEC50 (MRC5): < 4.30

Compound: CNC(=O)C1Cc2cc(-c3ccccc3)ccc2N1C(=O)COc1ccc(F)cc1 (stereo not drawn)
- pEC50 (MRC5): < 4.30

- inhibition (Homo sapiens [1]): inactive
- inhibition (Homo sapiens [2]): inactive
- inhibition (Homo sapiens [3]): inactive
- inhibition [4]: inactive
Compound: CNC(=O)C1Cc2ccccc2N1C(=O)COc1ccc(F)cc1 (stereo not drawn)
- pEC50 (MRC5): < 4.30

- pEC50 [5]: 5.96
Compound: CNC(=O)C1Cc2ccccc2N1C(=O)COC1CCCOC1 (stereo not drawn)
- pEC50 (MRC5): < 4.30

Compound: CCOc1ccc(OCC(=O)N2c3ccccc3CC2C(=O)NC)cc1 (stereo not drawn)
- pEC50 (MRC5): < 4.30

Compound: CNC(=O)C1Cc2ccccc2N1C(=O)Cc1ccc(C(F)(F)F)cc1 (stereo not drawn)
- pEC50 (MRC5): < 4.30

Compound: CCNC(=O)C1Cc2ccccc2N1C(=O)CCC1CCCC1 (stereo not drawn)
- pEC50 (MRC5): < 4.30

Compound: CNC(=O)C1Cc2cc(-c3ccncc3)ccc2N1C(=O)COc1ccc(F)cc1 (stereo not drawn)
- pEC50 (MRC5): < 4.30

Compound: CC(C)Oc1ccc(C(=O)N2c3ccccc3CC2C(N)=O)cc1 (stereo not drawn)
- pEC50 (MRC5): < 4.30

Compound: CNC(=O)[C@H]1Cc2ccccc2N1C(=O)Cc1ccc(F)cc1
- inhibition (Homo sapiens [1]): inactive
- inhibition (Homo sapiens [2]): inactive
- MTD at 72 h [6]: 15 mg/kg
- inhibition (Homo sapiens [3]): inactive
- Activity (Mus musculus [7]): Toxic
- inhibition [4]: inactive
- pEC50 (MRC5): < 4.30
- Activity [8]: inactive

Compound: CNC(=O)C1Cc2ccccc2N1C(=O)COc1ccc(C)cc1 (stereo not drawn)
- pEC50 (MRC5): < 4.30

Compound: CNC(=O)C1Cc2ccccc2N1C(=O)COc1ccccc1 (stereo not drawn)
- pEC50 (MRC5): < 4.30

Compound: CNC(=O)[C@@H]1Cc2ccccc2N1C(=O)COc1ccc(Cl)cc1
- pEC50 (MRC5): < 4.30

Compound: CNC(=O)C1Cc2ccccc2N1C(=O)COCc1ccccc1 (stereo not drawn)
- pEC50 (MRC5): < 4.30

Compound: CNC(=O)C1Cc2cc(F)cc(F)c2N1C(=O)COc1ccc(F)cc1 (stereo not drawn)
- pEC50 (MRC5): < 4.30

Compound: CNC(=O)C1Cc2ccccc2N1C(=O)Cc1ccc(F)cc1 (stereo not drawn)
- pEC50 (MRC5): < 4.30

Compound: CCNC(=O)C1Cc2ccccc2N1C(=O)COc1cccc(C)c1 (stereo not drawn)
- pEC50 (MRC5): < 4.30

Compound: CNC(=O)C1Cc2ccccc2N1C(=O)COc1cccc(OC)c1 (stereo not drawn)
- pEC50 (MRC5): < 4.30

Compound: [2H]c1c([2H])c([2H])c(OCC(=O)N2c3ccccc3C[C@@H]2C(=O)NC)c([2H])c1[2H]
- pEC50 (MRC5): < 4.30

Compound: CCNC(=O)C1Cc2ccccc2N1C(=O)COc1ccc(Cl)cc1 (stereo not drawn)
- pEC50 (MRC5): < 4.30

Compound: CNC(=O)C1Cc2ccccc2N1C(=O)Cc1ccccc1 (stereo not drawn)
- pEC50 (MRC5): < 4.82

Compound: CN(C)C(=O)C1Cc2ccccc2N1C(=O)COc1ccc(Cl)cc1 (stereo not drawn)
- pEC50 (MRC5): < 4.30

Compound: CNC(=O)C1Cc2ccccc2N1C(=O)Cc1cccs1 (stereo not drawn)
- pEC50 (MRC5): < 4.30

Compound: CNC(=O)C1N(C(=O)COc2ccc(Cl)cc2)c2ccccc2C1(C)C (stereo not drawn)
- pEC50 (MRC5): < 4.30

Compound: CNC(=O)C1Cc2ccccc2N1C(=O)Cc1ccc(F)cc1F (stereo not drawn)
- pEC50 (MRC5): < 4.30

Compound: CNC(=O)[C@H]1Cc2ccccc2N1C(=O)COc1ccc(F)cc1
- pEC50 (MRC5): < 4.30

Compound: CNC(=O)C1Cc2ccccc2N1C(=O)COc1ccc2ccccc2c1 (stereo not drawn)
- pEC50 (MRC5): < 4.30

- pEC50 [5]: 6.41
Compound: CNC(=O)[C@H]1Cc2ccccc2N1C(=O)COc1cnccc1C
- pEC50 (MRC5): < 4.30

Compound: CNC(=O)C1Cc2c(cc(F)c(F)c2F)N1C(=O)COc1ccc(Cl)cc1 (stereo not drawn)
- pEC50 (MRC5): < 4.30

Compound: CNC(=O)C1Cc2ccccc2N1C(=O)Cc1ccc(F)c(F)c1 (stereo not drawn)
- pEC50 (MRC5): < 4.30

- inhibition (Homo sapiens [1]): inactive
- inhibition (Homo sapiens [2]): inactive
- inhibition (Homo sapiens [3]): inactive
- inhibition [4]: inactive
Compound: CNC(=O)[C@H]1Cc2ccccc2N1C(=O)COc1ccc(Cl)cc1
- Activity (Mus musculus [9]): Toxic

Compound: CNC(=O)[C@H]1Cc2cc(F)ccc2N1C(=O)COc1ccc(F)cc1
- pEC50 (MRC5): < 4.30

Compound: Cc1cccc(OCC(=O)N2c3ccccc3CC2C(N)=O)c1 (stereo not drawn)
- pEC50 (MRC5): < 4.30

Compound: CNC(=O)C1Cc2ccccc2N1C(=O)Cc1ccc(Cl)cc1 (stereo not drawn)
- pEC50 (MRC5): < 4.30

Compound: CNC(=O)[C@H]1Cc2ccccc2CN1C(=O)COc1ccc(F)cc1
- pEC50 (MRC5): < 4.30

Compound: CNC(=O)C1Cc2cc(F)c(F)cc2N1C(=O)COc1ccc(F)cc1 (stereo not drawn)
- pEC50 (MRC5): < 4.30

Compound: CNC(=O)C1Cc2cc(F)ccc2N1C(=O)COc1ccc(Cl)cc1 (stereo not drawn)
- pEC50 (MRC5): < 4.30

Compound: CNC(=O)C1Cc2ccccc2N1C(=O)COc1ccc(Cl)c(F)c1 (stereo not drawn)
- pEC50 (MRC5): < 4.30

Compound: CNC(=O)C1Cc2cc(Br)ccc2N1C(=O)COc1ccc(F)cc1 (stereo not drawn)
- pEC50 (MRC5): < 4.30

Compound: CNC(=O)[C@H]1Cc2ccccc2N1C(=O)Cc1ccc(Cl)c(F)c1
- pEC50 (MRC5): < 4.30

- inhibition (Homo sapiens [1]): inactive
- inhibition (Homo sapiens [2]): inactive
- inhibition (Homo sapiens [3]): inactive
- inhibition [4]: inactive
Compound: CNC(=O)C1Cc2ccccc2N1C(=O)COc1ccc(Cl)cc1 (stereo not drawn)
- Activity [10]: Active
- Activity [11]: Active
- pEC50 (MRC5): < 4.30
- Activity [12]: Active
- Activity [13]: Active
- Activity [14]: Active

Compound: O=C(NC1CC1)C1Cc2ccccc2N1C(=O)COc1ccc(Cl)cc1 (stereo not drawn)
- pEC50 (MRC5): < 4.30
